Laboratory results published in article PMC6424611 (Journal of molecular biology, 2019).
Where no end group is shown, it is not given here. [ ]: non-standard residue; d: D form. The star is where a group is joined. Biotin = O=C1N[C@H]2[C@H](CS[C@H]2CCCCC(=O)*)N1; TTDS = NCCCOCCOCCOCCCNC(=O)CCC(=O)*; pS = N[C@@H](COP(=O)(O)O)C(=O)O

Legend:
LAP2 PDZ = experiment: holdup assay; type: binding, human; details: ~4 μM PDZ; for binding intensity (BI): fraction of PDZ depleted, biotinylated RSK1_725–735, triplicates
Method in brief: (§1)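 Automated holdup against N-terminally biotinylated (TTDS linker) RSK1 725–735 peptides, unphosphorylated and phosphorylated, in triplicate. PDZome v2 clones were codon-optimized and expressed in E. coli, with soluble lysate adjusted to ~4 μM. BI is the PDZ fraction depleted from the fluid phase.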

PDZD7-3 PDZ = molecular target: T1, PDZD7-3 PDZ (Homo sapiens, UniProt Q9H5P4); experiment: holdup assay; type: binding; details: ~4 μM PDZ; for binding intensity (BI): fraction of PDZ depleted, biotinylated RSK1_725–735, triplicates; for Kd: read-out: KD, estimated, from BI, estimated 17 μM peptide
T1 sequence (Q9H5P4 862-934 limits assumed): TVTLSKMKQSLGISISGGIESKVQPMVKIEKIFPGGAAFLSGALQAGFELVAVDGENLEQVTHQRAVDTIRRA
Method in brief: as §1

RHPN1 PDZ = experiment: holdup assay, updated analysis; type: binding, human; details: weak partner; automated computational protocol
Method in brief: (§2)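 The same triplicate holdup datasets (biotinylated RSK1 725–735, unphosphorylated and phosphorylated, vs ~4 μM PDZome lysates) were re-analysed with an updated automated computational protocol. This gave alternative BI values, reported as supplemental values alongside the conventional analysis.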

PDZRN3-1 PDZ = molecular target: T2, PDZRN3-1 PDZ (Homo sapiens, UniProt Q9UPQ7); experiment: holdup assay; type: binding; details: ~4 μM PDZ; for binding intensity (BI): fraction of PDZ depleted, biotinylated RSK1_725–735, triplicates; for Kd: read-out: KD, estimated, from BI, estimated 17 μM peptide
T2 sequence (Q9UPQ7 249-339 limits assumed): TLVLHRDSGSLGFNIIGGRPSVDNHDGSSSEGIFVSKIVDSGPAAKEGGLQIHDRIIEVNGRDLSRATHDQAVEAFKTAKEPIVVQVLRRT
Method in brief: as §1

MPDZ-10 PDZ = experiment: holdup assay, updated analysis; type: binding, human; details: weak partner; automated computational protocol
Method in brief: as §2

GORASP1 PDZ = experiment: holdup assay; type: binding, human; details: ~4 μM PDZ; for binding intensity (BI): fraction of PDZ depleted, biotinylated RSK1_725–735, triplicates; for Kd: read-out: KD, estimated, from BI, estimated 17 μM peptide
Method in brief: as §1

SCRIB-3 PDZ = experiment: holdup assay, updated analysis; type: binding, human; details: weak partner; automated computational protocol
Method in brief: as §2

SYNJ2BP PDZ = molecular target: T3, SYNJ2BP PDZ (Homo sapiens, UniProt P57105); experiment: competitive fluorescence polarization; type: binding; details: summary of high-throughput SPR and competitive FP
T3 sequence (P57105 13-100 limits assumed): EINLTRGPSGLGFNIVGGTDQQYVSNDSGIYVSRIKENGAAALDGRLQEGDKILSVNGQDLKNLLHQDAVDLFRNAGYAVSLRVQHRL

SNTA1 PDZ = molecular target: T4, SNTA1 PDZ (Homo sapiens, UniProt Q13424); experiment: holdup assay; type: binding; details: ~4 μM PDZ; for binding intensity (BI): fraction of PDZ depleted, biotinylated RSK1_725–735, triplicates
T4 sequence (Q13424 87-170 limits assumed): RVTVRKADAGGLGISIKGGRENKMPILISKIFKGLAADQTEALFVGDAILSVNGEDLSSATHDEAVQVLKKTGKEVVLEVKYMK
Method in brief: as §1

SHROOM2 PDZ = experiment: holdup assay; type: binding, human; details: ~4 μM PDZ; for binding intensity (BI): fraction of PDZ depleted, biotinylated RSK1_725–735, triplicates; for Kd: read-out: KD, estimated, from BI, estimated 17 μM peptide
Method in brief: as §1

MAST2 PDZ = molecular target: T5, MAST2 PDZ (Homo sapiens, UniProt Q6P0Q8); experiment: holdup assay; type: binding; details: ~4 μM PDZ; for binding intensity (BI): fraction of PDZ depleted, biotinylated RSK1_725–735, triplicates
T5 sequence (Q6P0Q8 1104-1192 limits assumed): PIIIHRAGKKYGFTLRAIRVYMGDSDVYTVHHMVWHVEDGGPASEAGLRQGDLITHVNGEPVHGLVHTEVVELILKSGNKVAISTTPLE
Method in brief: as §1

PARD3B-1 PDZ = molecular target: T6, PARD3B-1 PDZ (Homo sapiens, UniProt Q8TEW8); experiment: holdup assay; type: binding; details: fraction of PDZ depleted; ~4 μM PDZ; biotinylated RSK1_725–735; triplicates
T6 sequence (Q8TEW8 201-289 limits assumed): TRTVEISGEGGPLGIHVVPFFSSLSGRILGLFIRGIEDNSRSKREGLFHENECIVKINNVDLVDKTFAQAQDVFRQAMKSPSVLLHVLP
Method in brief: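 Automated holdup in triplicate measured biotinylated (N-terminal TTDS linker) RSK1 725–735 peptides, unphosphorylated or phosphorylated, against E. coli-expressed PDZome v2 domains. Soluble lysate was adjusted to ~4 μM, giving 255 domains for the unphosphorylated and 252 for the phosphorylated peptide. Binding intensity (BI) is the fraction of PDZ depleted from the fluid phase. BI 0.2 was the high-confidence threshold.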

DLG3 PDZ = experiment: holdup assay, updated analysis; type: binding, human; details: weak partner; automated computational protocol
Method in brief: as §2

PDZRN3–2 PDZ = experiment: holdup assay, updated analysis; type: binding, human; details: weak partner; automated computational protocol
Method in brief: as §2

LIN7A PDZ = experiment: holdup assay, updated analysis; type: binding, human; details: weak partner; automated computational protocol
Method in brief: as §2

[1] = read-out: KD, estimated, from BI, estimated 17 μM peptide

binding intensity (BI) (LAP2 PDZ) | binding intensity (BI) (PDZD7-3 PDZ) | Kd (PDZD7-3 PDZ) [µM] | binding intensity (BI) (PDZRN3-1 PDZ) | Kd (PDZRN3-1 PDZ) [µM] | binding intensity (BI) (GORASP1 PDZ) | Kd (GORASP1 PDZ) [µM] | binding intensity (BI) (SNTA1 PDZ) | binding intensity (BI) (SHROOM2 PDZ) | Kd (SHROOM2 PDZ) [µM] | binding intensity (BI) (MAST2 PDZ) | binding intensity (BI) (PARD3B-1 PDZ) | Substance | interaction partner by updated analysis (SCRIB-3 PDZ) | other results
−0.02 ± 0.05 | 0.60 ±0.03 | 9.7 | 0.26 ± 0.01 | 45.4 | 0.01 ± 0.02 | > 100 | 0.31 ± 0.04 | 0.00 ± 0.01 | > 100 | 0.74 ± 0.03 | 0.52 ± 0.05 | unphosphorylated RSK1 peptide: C-terminal RSK1 PBM peptide; RSK1_725–735 (holdup, SPR), RSK1_729–735 (direct FP), RSK1_683–735 (competitive FP) ({Biotin-TTDS}-RRVRKLPSTTL) | new interaction partners | Kd (LAP2 PDZ; [1]): > 100 µM; interaction partner by updated analysis (RHPN1 PDZ): new interaction partners; interaction partner by updated analysis (MPDZ-10 PDZ): new interaction partners; dissociation constant (SYNJ2BP PDZ): no interaction was detectable
0.28 ± 0.01 | 0.15 ± 0.03 | 92.9 | 0.45 ± 0.01 | 18.6 | 0.23 ± 0.03 | 53.8 | 0.53 ± 0.01 | 0.21 ± 0.01 | 60.8 | 0.23 ± 0.03 | 0.31 ± 0.02 | phosphorylated RSK1 peptide: RSK1 C-terminal PBM peptide phosphorylated at position −3; same constructs as the unphosphorylated ({Biotin-TTDS}-RRVRKLP[pS]TTL) | new partners | interaction partner by updated analysis (DLG3 PDZ): new partners; interaction partner by updated analysis (PDZRN3–2 PDZ): new partners; Kd (SNTA1 PDZ; [1]): 13.2 µM; Kd (MAST2 PDZ; [1]): 53.8 µM; interaction partner by updated analysis (LIN7A PDZ): new partners
